From ChEMBL document CHEMBL4393670 (J Med Chem, 2019)
Calls of active or inactive are those of the source. The calls are words filed in the database; no cut-off is given here. Residues, ends and D or L forms follow the SMILES beside them. *: point of attachment. Cbz = O=C(OCc1ccccc1)*; Boc = CC(C)(C)OC(=O)*; OBn = c1ccc(CO*)cc1; OtBu = CC(C)(C)O*

Key:
[1] = target: T1, Proteasome Macropain subunit MB1 (Homo sapiens, UniProt P28074); test: Inhibition of 20S proteasome beta5 subunit in human RPMI8226 cell lysate using Suc-LLVY-AMC as substrate pretreated for 1 hr followed by substrate addition and measured at 1 min interval by fluorescence assay; assay type: subcellular
T1 sequence (P28074 whole entry): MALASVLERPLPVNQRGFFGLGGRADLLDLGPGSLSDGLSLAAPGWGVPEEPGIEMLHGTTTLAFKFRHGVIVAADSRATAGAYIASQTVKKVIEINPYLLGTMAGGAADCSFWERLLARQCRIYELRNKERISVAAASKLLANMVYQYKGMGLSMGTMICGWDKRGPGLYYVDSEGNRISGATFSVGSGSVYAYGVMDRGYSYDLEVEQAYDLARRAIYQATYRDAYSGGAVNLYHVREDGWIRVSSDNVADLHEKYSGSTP

[2] = tested on: NCI-H23; test: Cytotoxicity against human NCI-H23 cells after 72 hrs by CellTiter 96 AQueous one solution cell proliferation assay; assay type: functional, cell-based; settings: NCI-H23, 72 h
Outline: (§1)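 Cells in RPMI1640 with 10% FBS; H23 plated at 5000, H727, RPMI8226 and the Cfz-resistant subline at 10 000 cells/well. Resistant subline adapted to stepwise Cfz up to 80 nM over ~6 months, kept in 80 nM, then Cfz-free ~1 week before testing.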

[3] = target: T2, Proteasome subunit beta type-9 (Homo sapiens, UniProt P28065); test: Inhibition of purified human 20S immunoproteasome beta1 subunit using Ac-Pro-Ala-Leu-AMC as substrate pretreated for 1 hr followed by substrate addition and measured at 1 min interval by fluorescence assay
T2 sequence (P28065 whole entry): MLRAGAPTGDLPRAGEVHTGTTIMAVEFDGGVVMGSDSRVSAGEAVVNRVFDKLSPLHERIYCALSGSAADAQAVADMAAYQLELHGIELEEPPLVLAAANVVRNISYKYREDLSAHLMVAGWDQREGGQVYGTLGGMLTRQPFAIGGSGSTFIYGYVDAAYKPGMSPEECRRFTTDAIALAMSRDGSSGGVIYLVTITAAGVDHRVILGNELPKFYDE

[4] = species: Homo sapiens; test: Cytotoxicity against human multiple myeloma cells at 10 uM after 48 hrs by CellTiter Glo luminescent cell viability assay
[5] = tested on: NCI-H727; test: Cytotoxicity against human NCI-H727 cells after 72 hrs by CellTiter 96 AQueous one solution cell proliferation assay; assay type: functional, cell-based; settings: NCI-H727, 72 h; outline: as §1
[6] = tested on: RPMI-8226; test: Cytotoxicity against human RPMI8226 cells after 72 hrs by CellTiter 96 AQueous one solution cell proliferation assay; assay type: functional, cell-based; settings: RPMI-8226, 72 h; outline: as §1
[7] = Cytotoxicity against human RPMI8226/Cfzr cells after 72 hrs by CellTiter 96 AQueous one solution cell proliferation assay; assay type: functional, cell-based; settings: RPMI-8226, 72 h; outline: as §1
[8] = Selectivity ratio of IC50 for human NCI-H727 cells to IC50 for human NCI-H23 cells; assay type: functional
[9] = species: Homo sapiens; test: Cytotoxicity against human Btz-resistant multiple myeloma cells at 10 uM after 48 hrs by CellTiter Glo luminescent cell viability assay
[10] = Selectivity ratio of IC50 for human RPMI8226/Cfzr cells to IC50 for human RPMI8226 cells; assay type: functional
[11] = tested on: NCI-H727; test: Potency index, ratio of carfilzomib IC50 to test compound IC50 for human NCI-H727 cells; assay type: functional
[12] = Stability in Sprague-Dawley rat liver homogenate at 1 uM measured up to 20 mins by LC-MS/MS analysis
[13] = Potency index, ratio of carfilzomib IC50 to test compound IC50 for human RPMI8226/Cfzr cells; assay type: functional
[14] = Half life in patient with relapsed and refractory multiple myeloma; assay type: ADME; settings: human, in vivo
[15] = target: ATP-dependent translocase ABCB1 (Homo sapiens, UniProt P08183); test: Inhibition of P-gp in human RPMI8226/Cfzr cells assessed as potentiation of carfilzomib-induced cytotoxicity at 7.5 uM measured after 72 hrs by CellTiter 96 AQueous one solution cell proliferation assay; assay type: cell-based
ATP-dependent translocase ABCB1, sequence (P08183 whole entry): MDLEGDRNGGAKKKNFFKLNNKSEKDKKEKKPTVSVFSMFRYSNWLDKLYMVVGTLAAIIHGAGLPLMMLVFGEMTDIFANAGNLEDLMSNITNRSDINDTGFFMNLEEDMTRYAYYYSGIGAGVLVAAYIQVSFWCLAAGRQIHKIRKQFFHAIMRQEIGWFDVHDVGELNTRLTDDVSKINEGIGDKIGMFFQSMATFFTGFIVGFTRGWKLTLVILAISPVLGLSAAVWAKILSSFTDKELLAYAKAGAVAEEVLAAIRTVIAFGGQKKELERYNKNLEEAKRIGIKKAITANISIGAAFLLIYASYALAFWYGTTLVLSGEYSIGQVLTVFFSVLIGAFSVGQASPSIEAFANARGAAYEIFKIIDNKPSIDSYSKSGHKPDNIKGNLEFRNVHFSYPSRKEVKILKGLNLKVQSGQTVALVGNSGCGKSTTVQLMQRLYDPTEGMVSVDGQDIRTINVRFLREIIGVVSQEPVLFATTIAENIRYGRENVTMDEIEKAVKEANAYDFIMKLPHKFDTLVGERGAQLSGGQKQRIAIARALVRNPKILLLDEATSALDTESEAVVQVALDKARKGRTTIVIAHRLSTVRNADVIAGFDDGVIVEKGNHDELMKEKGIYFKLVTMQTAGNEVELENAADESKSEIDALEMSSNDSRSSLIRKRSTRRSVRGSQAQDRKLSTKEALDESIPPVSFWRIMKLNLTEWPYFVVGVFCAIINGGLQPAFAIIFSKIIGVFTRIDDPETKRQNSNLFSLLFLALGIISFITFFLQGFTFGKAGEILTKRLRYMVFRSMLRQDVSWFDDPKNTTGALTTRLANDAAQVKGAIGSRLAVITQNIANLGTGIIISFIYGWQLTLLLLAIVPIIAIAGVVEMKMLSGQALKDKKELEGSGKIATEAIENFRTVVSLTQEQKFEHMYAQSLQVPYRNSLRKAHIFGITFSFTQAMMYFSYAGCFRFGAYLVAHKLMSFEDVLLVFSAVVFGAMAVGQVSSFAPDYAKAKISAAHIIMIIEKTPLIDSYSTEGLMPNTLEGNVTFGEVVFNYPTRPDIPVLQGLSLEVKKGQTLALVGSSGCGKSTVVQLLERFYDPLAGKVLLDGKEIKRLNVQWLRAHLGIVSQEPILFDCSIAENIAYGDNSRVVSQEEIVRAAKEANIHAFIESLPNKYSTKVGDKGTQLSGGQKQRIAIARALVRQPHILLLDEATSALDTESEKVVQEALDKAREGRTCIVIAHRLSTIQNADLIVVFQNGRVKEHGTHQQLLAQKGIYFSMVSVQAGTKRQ

| IC50 [1] | SMILES | IC50 [2] | IC50 [5] | IC50 [7] | Ratio IC50 [8] | other results |
| --- | --- | --- | --- | --- | --- | --- |
| > 1000 nM | COCOC[C@]1(C(=O)[C@H](CC(C)C)NC(=O)[C@H](Cc2ccccc2)NC(=O)[C@H](CC(C)C)NC(=O)[C@H](CCc2ccccc2)NC(=O)CN2CCOCC2)CO1 | – | – | – | – | – |
| 8 nM | CC(C)C[C@H](NC(=O)[C@H](CCc1ccccc1)NC(=O)CN1CCOCC1)C(=O)N[C@@H](Cc1ccccc1)C(=O)N[C@@H](CC(C)C)C(=O)[C@@]1(COS(C)(=O)=O)CO1 | 311 nM | 834 nM | – | – | – |
| – | CC[C@H](C)[C@H](NC(=O)[C@H]([C@@H](C)CC)N(C)C(C)=O)C(=O)N[C@H](C(=O)N[C@@H](CC(C)C)C(=O)[C@@]1(C)CO1)[C@@H](C)O [EPOXOMYCIN] | – | – | 541 nM | – | IC50 [6]: 11 nM; Ratio IC50 [10]: 49.2 |
| > 1000 nM | COCCOCOC[C@]1(C(=O)[C@H](CC(C)C)NC(=O)[C@H](Cc2ccccc2)NC(=O)[C@H](CC(C)C)NC(=O)[C@H](CCc2ccccc2)NC(=O)CN2CCOCC2)CO1 | – | – | – | – | – |
| 1700 nM | CCCCCCC(=O)N[C@@H](C)C(=O)N[C@@H](CC(C)C)C(=O)[C@@]1(CO)CO1 | 580 nM | 690 nM | 310 nM | – | IC50 [3]: 36 nM |
| – | CC(C)C[C@H](NC(=O)[C@H](Cc1ccccc1)NC(=O)c1cnccn1)B(O)O [BORTEZOMIB] | 10 nM | 25 nM | – | 2.5 | – |
| – | CCCCCCC(=O)N[C@@H](CO)C(=O)N[C@@H](CC(C)C)C(=O)[C@@]1(COCOCCOC)CO1 | 3400 nM | 4490 nM | 3410 nM | 1.3 | Activity [4]: Active; IC50 [6]: 2080 nM; Activity [9]: Active; Ratio IC50 [10]: 1.6 |
| > 1000 nM | COC[C@]1(C(=O)[C@H](CC(C)C)NC(=O)[C@H](Cc2ccccc2)NC(=O)[C@H](CC(C)C)NC(=O)[C@H](CCc2ccccc2)NC(=O)CN2CCOCC2)CO1 | – | – | – | – | – |
| 2.1 nM | CC(C)C[C@H](NC(=O)[C@H](CCc1ccccc1)NC(=O)CN1CCOCC1)C(=O)N[C@@H](Cc1ccccc1)C(=O)N[C@@H](CC(C)C)C(=O)[C@@]1(CO)CO1 | 29.4 nM | 61 nM | 106 nM | – | IC50 [3]: 743 nM; Ratio IC50 [11]: 10; Stability [12]: Stable; Ratio IC50 [13]: 3 |
| – | CC(C)C[C@H](NC(=O)[C@H](CCc1ccccc1)NC(=O)CN1CCOCC1)C(=O)N[C@@H](Cc1ccccc1)C(=O)N[C@@H](CC(C)C)C(=O)[C@@]1(C)CO1 [CARFILZOMIB] | 18 to 18.3 nM | 610 to 611 nM | 269 to 270 nM | – | half-life [14]: < 1 h; IC50 [6]: 7 nM; Stability [12]: Stable |
| – | CC(C)C[C@@H](C=O)NC(=O)[C@H](CC(C)C)NC(=O)[C@H](CC(C)C)NC(=O)OCc1ccccc1 [MG-132] (Cbz-Leu-Leu-Leu-aldehyde) | 480 nM | 980 nM | – | 2 | – |
| – | CC(C)(C)OC(=O)N[C@@H](CC(=O)OCc1ccccc1)C(=O)N[C@@H](CCCCNC(=O)OCc1ccccc1)C(=O)OC(C)(C)C [REVERSIN 121] (Boc-Asp(OBn)-Lys(Cbz)-OtBu) | – | – | – | – | inhibition (INH) [15]: Active |
| – | CC(=O)N[C@@H](CSC(=O)[C@]1([C@@H](O)C(C)C)NC(=O)[C@H](C)[C@@H]1O)C(=O)O [LACTACYSTIN] | 5230 nM | > 100000 nM | – | >19 | – |

| SMILES | IC50 [1] | IC50 [2] | IC50 [5] | IC50 [7] | Ratio IC50 [8] | other results |
| --- | --- | --- | --- | --- | --- | --- |
| CCCCCCC(=O)N[C@@H](C)C(=O)N[C@@H](CC(C)C)C(=O)[C@@]1(CO[Si](C)(C)C(C)(C)C)CO1 | > 10000 nM | 3370 nM | 5210 nM | 2140 to 3720 nM | 1.5 | IC50 [3]: 140 nM; Activity [4]: Active; IC50 [6]: 2140 nM; Activity [9]: Active; Ratio IC50 [10]: 1.7 |
| CC(C)C[C@H](NC(=O)[C@H](CCc1ccccc1)NC(=O)CN1CCOCC1)C(=O)N[C@@H](Cc1ccccc1)C(=O)N[C@@H](CC(C)C)C(=O)[C@@]1(CO[Si](c2ccccc2)(c2ccccc2)C(C)(C)C)CO1 | 112 nM | > 10000 nM | > 10000 nM | – | – | – |
